Source: ChEMBL document CHEMBL2412964, “Discovery of novel tetrahydro-pyrazolo [4,3-c] pyridines for the treatment of neuropathic pain: synthesis and neuropharmacology” (Eur J Med Chem, 2013)
Active and inactive are the calls of the source.

How the values were obtained:
Rattus norvegicus [1] = experiment: Antinociceptive activity in ip dosed Wistar rat chronic constriction injury model assessed as reversal of cold allodynia after 60 mins; format: functional; settings: 1 h
Outline: (§1)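 Wistar rats (200–250 g) with nerve injury, compounds i.p. in 30% v/v PEG 400; dose–response curves in each sensory test (spontaneous pain and cold allodynia as paw withdrawal duration; tactile allodynia and hyperalgesia as withdrawal threshold). ED50 linearly interpolated between doses just above and below 50% response; time of peak effect recorded.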

Rattus norvegicus [2] = experiment: Antinociceptive activity in ip dosed Wistar rat chronic constriction injury model assessed as reversal of mechanical allodynia after 60 mins; format: functional; settings: 1 h; outline: as §1
Rattus norvegicus [3] = experiment: Antinociceptive activity in Wistar rat partial sciatic nerve ligation model assessed as reversal of cold allodynia at 100 mg/kg, ip after 120 mins (reference value: 1.5 +/- 0.5%); format: functional; settings: route intraperitoneal
Rattus norvegicus [4] = species on record: Rattus norvegicus; experiment: Neuroprotective activity in Wistar rat chronic constriction injury model assessed as inhibition of nitric oxide production in sciatic nerve after 2 hrs by Griess method relative to control; format: functional
Outline: (§2)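 Wistar rats of either sex (200-250 g) with chronic constriction of the left sciatic nerve. On day 9 post-injury, compound given i.p. in 30% v/v PEG 400; tissue taken 2 h after dosing. Nitrate reduced to nitrite, nitrite measured colorimetrically with Griess reagent against a standard curve. Results expressed as percentage of vehicle-treated control; n = 4.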

Mus musculus [5] = experiment: Anticonvulsant activity in Swiss albino mouse assessed as protection against picrotoxin-induced seizure at 300 mg/kg, ip administered 30 mins prior to picrotoxin-challenge measured after 4 hrs; format: functional, organism-based; parameters: dose 300 mg/kg
Outline: (§3)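 Mice, either sex, 20-25 g, given compound i.p. at 30, 100 and 300 mg/kg. Thirty minutes later, picrotoxin 3.15 mg/kg was injected s.c. in 0.01 mL/g body weight. Animals were isolated and watched for 45 min for a threshold convulsion, and protection was scored as its absence. Examined at 0.5 and 4 h. Value reported is the minimum dose active in half or more of the mice (n = 3).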

Rattus norvegicus [6] = species on record: Rattus norvegicus; experiment: Neuroprotective activity in Wistar rat chronic constriction injury model assessed as inhibition of nitric oxide production in brain after 2 hrs by Griess method relative to control; format: functional; outline: as §2
Rattus norvegicus [7] = experiment: Antinociceptive activity in Wistar rat chronic constriction injury model assessed as reversal of tactile allodynia at 100 mg/kg, ip after 60 mins (reference value: 1.3 +/- 0.3%); format: functional; settings: route intraperitoneal
Rattus norvegicus [8] = experiment: Antinociceptive activity in Wistar rat chronic constriction injury model assessed as reversal of mechanical allodynia at 100 mg/kg, ip after 120 mins (reference value: 5.3 +/- 0.5%); format: functional; settings: route intraperitoneal
Rattus norvegicus [9] = experiment: Antinociceptive activity in Wistar rat chronic constriction injury model assessed as reversal of cold allodynia at 100 mg/kg, ip after 120 mins (reference value: 5.4 +/- 1.9%); format: functional; settings: route intraperitoneal
Rattus norvegicus [10] = experiment: Antinociceptive activity in Wistar rat chronic constriction injury model assessed as reversal of spontaneous pain response at 100 mg/kg, ip after 120 mins (reference value: 4.5 +/- 0.2%); format: functional; settings: route intraperitoneal
Rattus norvegicus [11] = experiment: Antinociceptive activity in Wistar rat chronic constriction injury model assessed as reversal of spontaneous pain response at 100 mg/kg, ip after 30 mins (reference value: 8.9 +/- 4.6%); format: functional; settings: route intraperitoneal
Rattus norvegicus [12] = experiment: Antinociceptive activity in Wistar rat chronic constriction injury model assessed as reversal of mechanical allodynia at 100 mg/kg, ip after 30 mins (reference value: 4.7 +/- 2.1%); format: functional; settings: route intraperitoneal
Rattus norvegicus [13] = experiment: Antinociceptive activity in Wistar rat partial sciatic nerve ligation model assessed as reversal of tactile allodynia at 100 mg/kg, ip after 120 mins relative to control; format: functional; settings: route intraperitoneal
Rattus norvegicus [14] = experiment: Antinociceptive activity in Wistar rat chronic constriction injury model assessed as reversal of mechanical allodynia at 100 mg/kg, ip after 60 mins (reference value: 4.9 +/- 1.0%); format: functional; settings: route intraperitoneal
Rattus norvegicus [15] = experiment: Antinociceptive activity in ip dosed Wistar rat chronic constriction injury model assessed as reversal of tactile allodynia after 60 mins; format: functional; settings: 1 h; outline: as §1
Mus musculus [16] = experiment: Neurotoxicity in Swiss albino mouse assessed as minimal motor impairment at 300 mg/kg after 0.5 hrs by rotarod test; format: toxicity, organism-based; parameters: dose 300 mg/kg; settings: in vivo
Outline: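 Swiss albino mice of either sex, 20-25 g, dosed at 30, 100 and 300 mg/kg, three per group. Minimal motor impairment scored by rotarod at 0.5 and 4.0 h after dosing. Reported value is the lowest dose giving impairment in half or more of the mice.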

Rattus norvegicus [17] = experiment: Antinociceptive activity in ip dosed Wistar rat partial sciatic nerve ligation model assessed as reversal of tactile allodynia after 120 mins; format: functional; settings: 2 h; outline: as §1
Rattus norvegicus [18] = experiment: Antinociceptive activity in Wistar rat partial sciatic nerve ligation model assessed as reversal of spontaneous pain response at 100 mg/kg, ip after 30 mins (reference value: 3.2 +/- 0.3%); format: functional; settings: route intraperitoneal
Rattus norvegicus [19] = experiment: Antinociceptive activity in ip dosed Wistar rat partial sciatic nerve ligation model assessed as reversal of cold allodynia after 60 mins; format: functional; settings: 1 h; outline: as §1
Rattus norvegicus [20] = experiment: Antinociceptive activity in Wistar rat partial sciatic nerve ligation model assessed as reversal of spontaneous pain response at 100 mg/kg, ip after 60 mins (reference value: 2.9 +/- 0.3%); format: functional; settings: route intraperitoneal
Mus musculus [21] = experiment: Anticonvulsant activity in ip dosed Swiss albino mouse assessed as protection against picrotoxin-induced seizure administered 30 mins prior to picrotoxin-challenge measured after 0.5 hrs; format: functional; settings: read-out: MED; outline: as §3
Rattus norvegicus [22] = experiment: Antinociceptive activity in ip dosed Wistar rat partial sciatic nerve ligation model assessed as reversal of mechanical allodynia after 30 mins; format: functional; settings: 0.5 h; outline: as §1
Rattus norvegicus [23] = experiment: Antinociceptive activity in ip dosed Wistar rat chronic constriction injury model assessed as reversal of spontaneous pain response after 60 mins; format: functional; settings: 1 h; outline: as §1
Rattus norvegicus [24] = experiment: Antinociceptive activity in Wistar rat partial sciatic nerve ligation model assessed as reversal of tactile allodynia at 100 mg/kg, ip after 60 mins (reference value: 12.5 +/- 1.2%); format: functional; settings: route intraperitoneal
Rattus norvegicus [25] = experiment: Antinociceptive activity in ip dosed Wistar rat chronic constriction injury model assessed as reversal of tactile allodynia after 30 mins; format: functional; settings: 0.5 h; outline: as §1
Mus musculus [26] = experiment: Anticonvulsant activity in ip dosed Swiss albino mouse assessed as protection against picrotoxin-induced seizure administered 30 mins prior to picrotoxin-challenge measured after 4 hrs; format: functional; settings: read-out: MED; outline: as §3
Rattus norvegicus [27] = experiment: Antinociceptive activity in ip dosed Wistar rat partial sciatic nerve ligation model assessed as reversal of tactile allodynia after 30 mins; format: functional; settings: 0.5 h; outline: as §1
Rattus norvegicus [28] = experiment: Antinociceptive activity in ip dosed Wistar rat chronic constriction injury model assessed as reversal of mechanical allodynia after 30 mins; format: functional; settings: 0.5 h; outline: as §1
Rattus norvegicus [29] = experiment: Antinociceptive activity in ip dosed Wistar rat chronic constriction injury model assessed as reversal of cold allodynia after 30 mins; format: functional; settings: 0.5 h; outline: as §1
Rattus norvegicus [30] = experiment: Antinociceptive activity in ip dosed Wistar rat partial sciatic nerve ligation model assessed as reversal of tactile allodynia after 60 mins; format: functional; settings: 1 h; outline: as §1
Rattus norvegicus [31] = experiment: Antinociceptive activity in ip dosed Wistar rat chronic constriction injury model assessed as reversal of spontaneous pain response after 30 mins; format: functional; settings: 0.5 h; outline: as §1
Rattus norvegicus [32] = experiment: Antinociceptive activity in ip dosed Wistar rat partial sciatic nerve ligation model assessed as reversal of cold allodynia after 30 mins; format: functional; settings: 0.5 h; outline: as §1

CCN1CCc2c(c(C(C)(C)C)nn2C(=O)Nc2ccc(C)cc2C)C1
ED50 (Rattus norvegicus [1]): 29.8 mg/kg
ED50 (Rattus norvegicus [2]): 25.7 mg/kg
Activity (Rattus norvegicus [3]): 38.2%
inhibition (INH) (Rattus norvegicus [4]): 65.4%
Activity (Mus musculus [5]): inactive
inhibition (INH) (Rattus norvegicus [6]): 12.5%
Activity (Rattus norvegicus [7]): 54.5%
Activity (Rattus norvegicus [8]): 67.5%
Activity (Rattus norvegicus [9]): 40.4%
Activity (Rattus norvegicus [10]): 89.5%
Activity (Rattus norvegicus [11]): 85.4%
Activity (Rattus norvegicus [12]): 93.8%
Activity (Rattus norvegicus [13]): 88.4%
Activity (Rattus norvegicus [14]): 80%
ED50 (Rattus norvegicus [15]): 23.4 mg/kg
Activity (Mus musculus [16]): Non-toxic
ED50 (Rattus norvegicus [17]): 36.1 mg/kg
Activity (Rattus norvegicus [18]): 89.9%
ED50 (Rattus norvegicus [19]): 44.4 mg/kg
Activity (Rattus norvegicus [20]): 67.3%
minimal effective dose (Mus musculus [21]): 300 mg/kg
ED50 (Rattus norvegicus [22]): 31.8 mg/kg
ED50 (Rattus norvegicus [23]): 15.5 mg/kg
Activity (Rattus norvegicus [24]): 50.4%

CCN1CCc2c(c(C(C)(C)C)nn2C(=O)Nc2c(C)cccc2C)C1
ED50 (Rattus norvegicus [1]): 37.4 mg/kg
ED50 (Rattus norvegicus [2]): 38.3 mg/kg
Activity (Rattus norvegicus [3]): 10.4%
inhibition (INH) (Rattus norvegicus [4]): 68.7%
inhibition (INH) (Rattus norvegicus [6]): 15.3%
Activity (Rattus norvegicus [7]): 54.5%
Activity (Rattus norvegicus [8]): 78.9%
ED50 (Rattus norvegicus [25]): 21.7 mg/kg
minimal effective dose (Mus musculus [26]): 100 mg/kg
Activity (Rattus norvegicus [9]): 18.8%
Activity (Rattus norvegicus [10]): 88.5%
Activity (Rattus norvegicus [11]): 95%
Activity (Rattus norvegicus [12]): 69.4%
ED50 (Rattus norvegicus [27]): 24.9 mg/kg
Activity (Rattus norvegicus [13]): 46.6%
Activity (Rattus norvegicus [14]): 84.4%
Activity (Mus musculus [16]): Non-toxic
Activity (Rattus norvegicus [18]): 93.9%
ED50 (Rattus norvegicus [19]): 65.8 mg/kg
Activity (Rattus norvegicus [20]): 78.3%
minimal effective dose (Mus musculus [21]): 100 mg/kg
ED50 (Rattus norvegicus [22]): 23.6 mg/kg
ED50 (Rattus norvegicus [23]): 10.4 mg/kg
Activity (Rattus norvegicus [24]): 61.6%

CCN1CCc2c(c(C(C)(C)C)nn2C(=O)Nc2ccc(Br)cc2)C1
Activity (Rattus norvegicus [3]): 48.2%
inhibition (INH) (Rattus norvegicus [4]): 47.8%
inhibition (INH) (Rattus norvegicus [6]): 16.4%
Activity (Rattus norvegicus [7]): 58.2%
Activity (Rattus norvegicus [8]): 65.3%
ED50 (Rattus norvegicus [25]): 23.8 mg/kg
minimal effective dose (Mus musculus [26]): 100 mg/kg
ED50 (Rattus norvegicus [28]): 37.3 mg/kg
Activity (Rattus norvegicus [9]): 56.9%
Activity (Rattus norvegicus [10]): 83.2%
Activity (Rattus norvegicus [11]): 90.6%
Activity (Rattus norvegicus [12]): 81.9%
ED50 (Rattus norvegicus [29]): 41.4 mg/kg
ED50 (Rattus norvegicus [30]): 37.5 mg/kg
Activity (Rattus norvegicus [13]): 44.9%
Activity (Rattus norvegicus [14]): 66%
Activity (Mus musculus [16]): Non-toxic
Activity (Rattus norvegicus [18]): 90.4%
Activity (Rattus norvegicus [20]): 55.7%
minimal effective dose (Mus musculus [21]): 100 mg/kg
ED50 (Rattus norvegicus [31]): 27.3 mg/kg
ED50 (Rattus norvegicus [22]): 29 mg/kg
Activity (Rattus norvegicus [24]): 44.9%
ED50 (Rattus norvegicus [32]): 68 mg/kg
